Compound activity deposited in PubChem BioAssay by several laboratories.
Shown are actives, neighbours in structure and some others; about 4.5% of the full set was active somewhere.
MrgX1 antagonist: antagonists of human MrgX1 receptor. MRGX1-HEK293 calcium flux, Fluo-4, BAM8-22 antagonism; stronger effect = lower value. 1.3% of 310,000 active. Q96LB2. B-score at 10 µM;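 active = calcium-response B-score plate-corrected more than 3 library SD below zero, starting fluorescence within 5 deviations, no agonist response on first addition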;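 also: peak minus trough fluorescence over baseline after final BAM8-22 challenge near maximal dose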
Target sequence (Q96LB2 whole entry, looked up): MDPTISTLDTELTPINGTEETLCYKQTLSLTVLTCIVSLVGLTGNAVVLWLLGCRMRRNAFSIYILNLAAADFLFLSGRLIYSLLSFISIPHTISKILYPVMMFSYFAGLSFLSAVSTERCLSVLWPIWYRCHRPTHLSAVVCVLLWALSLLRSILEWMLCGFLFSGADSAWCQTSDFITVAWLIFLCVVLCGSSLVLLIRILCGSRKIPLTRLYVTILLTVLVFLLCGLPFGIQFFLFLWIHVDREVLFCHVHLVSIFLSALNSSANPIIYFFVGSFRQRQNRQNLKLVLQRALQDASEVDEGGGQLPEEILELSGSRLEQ
MrgX1 allo act: allosterically activates human MrgX1 receptor signaling. Q96LB2. MrgX1-HEK293, Fluo-4 calcium flux, FDSS; stronger effect = higher value. B-score at 10 µM. 0.63% of 310,000 active;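 active = plate-corrected calcium response at least 3 library SD above typical, normal starting fluorescence, not activating the receptor alone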;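 also: compound read alongside a low EC10 to EC30 dose of BAM8-22 agonist; peak minus trough fluorescence over baseline measured at the second addition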
MrgX1 ag: activates human MrgX1 receptor signaling; Q96LB2; AID 588627; B-score at 10 µM; 0.44% of 310,000 active; MrgX1-HEK293 cells, Fluo-4 calcium fluorescence, agonist mode; stronger effect = higher value;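 active = calcium response B-score plate-corrected fluorescence ratio at least 3 library SD, with starting fluorescence B-score inside 5 SD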
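Test system: HEK293 cells stably expressing human MrgX1 receptor; amount: 15,000 cells per well; doses: compound delivered in addition one of three; times: overnight plating before 1 h dye loading; detection: Fluo-4 NW calcium-flux fluorescence, kinetic read; read-out basis: B-scored fluorescence response ratio; controls: positive and negative controls per plate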
PHOSPHO1 block: inhibitors of human PHOSPHO1 phosphatase | recombinant PHOSPHO1, absorbance phosphatase assay | inhibition, % at 13.3 µM | Q8TCT1 | 1.1% of 290,000 active; in the data active = inhibition above about 60%
Target sequence (Q8TCT1 whole entry, looked up): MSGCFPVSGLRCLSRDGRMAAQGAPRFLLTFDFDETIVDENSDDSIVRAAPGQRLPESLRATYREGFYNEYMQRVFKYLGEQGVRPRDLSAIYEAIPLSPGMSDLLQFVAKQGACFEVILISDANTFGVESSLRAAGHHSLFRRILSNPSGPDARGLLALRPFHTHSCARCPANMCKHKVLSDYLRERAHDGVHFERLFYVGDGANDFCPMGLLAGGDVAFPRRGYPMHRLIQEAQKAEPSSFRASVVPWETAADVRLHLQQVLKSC
RGS4 inh: human RGS4 inhibition | P49798 | HEK293 M3R/RGS4 inducible, Fluo-4 calcium flux; stronger effect = higher value; triggered by carbachol at its EC20 | B-score at 10 µM | 0.45% of 310,000 active | AID 463165;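 active = B-score, a plate-corrected calcium signal, over three deviations above library mean, with baseline fluorescence within five deviations of library mean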;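 also: RGS4 expression induced by doxycycline in cells with stable M3 receptor; B-score is computed from the integrated fluorescence ratio over baseline after carbachol; higher B-score means a larger calcium signal and so more RGS4 inhibition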
RGS4 act: RGS4 potentiation or activation; HEK293 M3R/inducible RGS4, carbachol calcium flux Fluo4; stronger effect = lower value; B-score at 10 µM; 0.92% of 310,000 active;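 active = B-score of the integrated calcium signal more than 4 SD below the library mean, with starting fluorescence not abnormally high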;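 also: negative B-score means reduced calcium response which marks RGS4 activation or potentiation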
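Assay system: HEK293 FlpIn-TREx cells, stable M3R, doxycycline-inducible RGS4 / Probe or stimulus: carbachol, ECmax concentration / Times: overnight RGS4 induction, 30 min dye load 37 °C, 20 min compound RT / Signal: kinetic calcium fluorescence imaging with Fluo4-AM dye, 2 µM / Measure: Agonist-evoked peak-minus-minimum fluorescence over baseline, integrated ratio, B score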
* = called active by the depositor; i = inactive; x = no result given.

SMILES	MrgX1 antagonist	MrgX1 allo act	MrgX1 ag	PHOSPHO1 block	RGS4 inh	RGS4 act
O=C(CN1CCCCC1)Nc1cc(Cl)ccc1Oc1ccccc1	i	i	i	-11	i	i
O=C(NCc1ccc2c(c1)OCO2)c1cc(-c2ccccc2)nn1CC1CC(c2cccnc2)=NO1 (stereo not drawn)	i	i	i	x	i	i
O=C(O)CN1C(=O)/C(=C/c2cccc(Cl)c2)Oc2ccccc21	i	i	i	27	i	i
CCOC(=O)N1CCN(C(=O)COC(=O)c2oc3ccc(OC)cc3c2C)CC1	i	i	i	19	i	i
CN(C)CC[C@@H](c1ccc(Br)cc1)c1ccccn1	i	i	i	x	i	i
Cc1cc(C(=O)CSc2nnc(NCc3ccccc3)s2)c(C)n1C	i	i	i	91*	i	i
Cc1noc2ncnc(Oc3cc(Cl)ccc3Cl)c12	i	i	i	37	i	i
Cc1ccc(C(=O)Sc2cccccc2=O)cc1	i	i	49*	15	i	i
Nc1nc(N2CCCCC2)nc2ccccc12	i	i	i	20	i	-7.2*
CCN(CC)CCN1C(=O)c2oc3ccccc3c(=O)c2C1c1ccccc1 (stereo not drawn)	-6*	i	i	27	i	i
CCN(CC)C(=O)CSc1nnc2sc3ccccc3n12	i	i	i	62*	i	i
S=c1[nH]nc(-c2ccncc2)n1/N=C/C=C/c1ccco1	i	i	i	51	i	i
O=C(CCNC(=O)c1ccccc1Cl)Nc1cc(C(F)(F)F)ccc1Cl	i	i	i	-19	i	i
Cc1ccc(-n2nnnc2SCC(=O)c2cc(C)n(-c3cc(C)on3)c2C)c(C)c1	i	i	i	75*	i	i
O=C(Oc1ccccc1)N1CCCC1	i	i	i	2	i	i
CCN(C(=O)CN1C(=O)COc2ccc(S(=O)(=O)N3CCCCCC3)cc21)c1cccc(C)c1	i	i	38*	43	i	i
CCOC(=O)/C(C#N)=C/c1c(N2CCN(CC)CC2)nc2c(C)cccn2c1=O	i	i	i	6	i	i
CC1CN(S(=O)(=O)c2ccc(C(=O)Nc3nnc(-c4ccccn4)o3)cc2)CC(C)O1 (stereo not drawn)	i	i	i	2	i	i
O=C1/C(=C/c2ccc(N3CCCC3)cc2)NC(=S)N1C1CC1	i	i	i	102*	i	i
Cc1cccc(NC(=O)CS(=O)CC(=O)Nc2cnc3ccccc3c2)c1C (stereo not drawn)	i	i	i	36	i	i
CCOc1cc(/C=N/NC(=O)Cn2nc([N+](=O)[O-])cc2C)cc(Br)c1OCc1ccccc1F	i	i	i	-12	i	i
Cc1ccc(/C=C2\SC(=S)N(Cc3ccccc3)C2=O)o1	i	i	i	67*	x	x
COc1ccccc1NS(=O)(=O)c1cc(NC(=O)c2[nH]c(C)c(C(C)=O)c2C)ccc1N1CCOCC1	i	i	i	5	i	i
CC(=O)NC1C(Oc2cccc(C)c2)OC2COC(c3ccco3)OC2C1O (stereo not drawn)	i	i	i	0	i	-7.3*
CC(C)(C)Cc1nnc(NC(=O)CCc2ccccc2)s1	i	i	i	x	i	i
SMILES	MrgX1 antagonist	MrgX1 allo act	MrgX1 ag	PHOSPHO1 block	RGS4 inh	RGS4 act
Cc1ccsc1/C=C/c1n[nH]c(=O)c(C#N)c1C	i	i	i	36	i	i
CCCCN(C(=O)c1cccc(S(=O)(=O)N2CCN(Cc3ccccc3)CC2)c1)c1ccccc1	-4.7*	i	i	34	i	i
COc1cccc(C2N=C(c3ccccc3C)NO2)c1OC (stereo not drawn)	i	i	i	31	i	i
Cc1cnc(CN(C)C(=O)c2ccc3oc(Cc4ccccc4)nc3c2)[nH]1	i	i	i	47	i	i
N#C/C(=C(/O)CSc1ncn[nH]1)c1nc2ccccc2[nH]1	-6.1*	i	i	30	i	i
Cc1nn(-c2ccccc2)c(Cl)c1CN(C(=O)CCl)c1cccc2ccccc12	i	11*	i	-14	i	i
O=C(NN1C(=O)/C(=C/C=C/c2ccco2)SC1=S)c1ccccc1O	-4.6*	i	i	86*	i	i
NC(=O)c1cc(C(=O)c2ccc(Cl)cc2Cl)c[nH]1	i	i	i	64*	i	i
COc1cccc(-c2c[nH]c(=O)[nH]c2=O)c1	i	i	i	5	i	i
C=CCNC(=S)NNC(=O)c1csc(C)c1CC	i	i	i	81*	i	i
COC(=O)C(CC(=O)c1ccc(Br)cc1)n1ccnc1 (stereo not drawn)	x	x	x	37	6.6*	i
COc1ccc(C(=O)NC(=S)NNC(=O)c2ccccc2C)cc1	i	i	62*	x	i	i
CCOC(=O)c1c(-c2ccccc2Cl)csc1NC(=O)c1cc(S(=O)(=O)N2CCOCC2)ccc1C	i	i	i	0	i	i
CCCc1nnc(NC(=O)CN2C(=O)c3ccccc3C2=O)s1	i	i	i	86*	i	i
COc1ccc(CN=CC2=C(O)CNC2=O)cc1	i	i	i	8	i	i
Cc1ccc(CN2CCN(Cc3cn[nH]c3-c3cccc(F)c3)CC2CCO)o1 (stereo not drawn)	i	i	i	57	i	i
Cn1c(N)c(C#N)c2c(c1=S)COC(C)(C)C2	i	i	i	64*	i	i
CN(c1ccc(Cl)cc1)S(=O)(=O)c1nnc(NC(=O)C(C)(C)C)s1	i	i	i	31	i	i
CSc1ncccc1C(=O)NCCc1ccccc1	i	i	i	-10	i	i
CC(C)C(NC(=O)COc1ccc2ccccc2c1)C(=O)N/N=C/C=C/c1ccccc1 (stereo not drawn)	i	i	i	93*	i	i
